Laboratory results reported in ChEMBL document CHEMBL1255195, “Synthesis and biological activity of pyrido[3',2':4,5]thieno[3,2-d]pyrimidines as phosphodiesterase type 4 inhibitors” (J Med Chem, 2010).

What was measured:
[1] = target: 3',5'-cyclic-AMP phosphodiesterase 4B (Homo sapiens, UniProt Q07343); assay: Inhibition of PDE4B1 expressed in yeast
In short: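 Human recombinant PDE4A4, PDE4B1 or PDE4D3 made in galactose-induced […]; dialysed extracts (~4 μg protein) used. Hydrolysis of 15 nM [3H]-cAMP in 50 mM Tris pH 7.5, 8.3 mM MgCl2, 1.7 mM EGTA, final DMSO 5%, 60 min at room temperature. Reaction stopped with SPA beads, then scintillation counted. Compounds tested 10 μM to 10 pM in duplicate; IC50 calculated.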

[2] = target: 3',5'-cyclic-AMP phosphodiesterase 4D (Homo sapiens, UniProt Q08499); assay: Inhibition of PDE4D3 expressed in yeast
[3] = target: 3',5'-cyclic-AMP phosphodiesterase 4A (Homo sapiens, UniProt P27815); assay: Inhibition of PDE4A4 expressed in yeast
Blood = assay: Antiinflammatory activity against LPS-induced TNFalpha production in human whole blood by ELISA; assay type: functional, tissue-based
In short: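 Human whole blood preincubated at 37 °C for 10 min with LPS at final 1 μg/mL; inhibitors in 100% DMSO added at increasing concentrations, blood (LPS-free for controls) incubated 24 h at 37 °C under agitation. Reaction stopped on ice with PBS and centrifugation; serum TNFα measured by sandwich ELISA, TMB substrate, 450 nm. Experiments run 2-3 times, duplicates averaged, given as pg/mL.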

[4] = Apparent permeability from apical to basolateral side of human Caco-2 cells; assay type: ADME, cell-based
In short: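 Caco-2 cells seeded at 500 000 cells/well on collagen-coated PET membranes (1 μm pores), differentiated and used six days post-seeding. Compound applied in HBSS with 10 mM Hepes and 25 mM glucose, pH 7.4, at most 1% DMSO, on the apical side. Samples taken after 3 h and analysed by HPLC-UV. [3H]mannitol 115 nM served as integrity control.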

Chain of 3',5'-cyclic-AMP phosphodiesterase 4A (P27815 whole entry): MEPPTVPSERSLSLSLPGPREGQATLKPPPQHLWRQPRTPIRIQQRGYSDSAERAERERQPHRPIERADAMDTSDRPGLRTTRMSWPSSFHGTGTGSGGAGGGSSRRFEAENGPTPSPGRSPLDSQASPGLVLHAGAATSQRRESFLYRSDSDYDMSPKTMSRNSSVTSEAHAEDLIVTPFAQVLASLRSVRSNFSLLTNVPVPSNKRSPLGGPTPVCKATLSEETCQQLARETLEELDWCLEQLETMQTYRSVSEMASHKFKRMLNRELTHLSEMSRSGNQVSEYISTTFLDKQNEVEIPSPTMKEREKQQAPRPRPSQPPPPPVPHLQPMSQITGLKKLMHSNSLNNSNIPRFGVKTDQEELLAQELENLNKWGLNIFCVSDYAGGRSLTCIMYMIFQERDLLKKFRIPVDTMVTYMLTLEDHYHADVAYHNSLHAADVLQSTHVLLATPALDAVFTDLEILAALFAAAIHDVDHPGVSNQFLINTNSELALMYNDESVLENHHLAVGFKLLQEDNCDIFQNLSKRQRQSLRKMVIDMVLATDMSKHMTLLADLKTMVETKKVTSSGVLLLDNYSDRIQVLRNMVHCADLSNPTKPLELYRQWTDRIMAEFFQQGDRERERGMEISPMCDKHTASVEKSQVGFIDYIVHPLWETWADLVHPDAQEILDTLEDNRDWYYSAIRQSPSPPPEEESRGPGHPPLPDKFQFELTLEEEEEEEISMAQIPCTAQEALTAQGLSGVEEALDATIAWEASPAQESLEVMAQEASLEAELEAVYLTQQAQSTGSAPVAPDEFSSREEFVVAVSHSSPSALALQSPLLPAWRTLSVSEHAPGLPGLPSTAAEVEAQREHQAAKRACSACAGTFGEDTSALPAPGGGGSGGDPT
Chain of 3',5'-cyclic-AMP phosphodiesterase 4D (Q08499 whole entry): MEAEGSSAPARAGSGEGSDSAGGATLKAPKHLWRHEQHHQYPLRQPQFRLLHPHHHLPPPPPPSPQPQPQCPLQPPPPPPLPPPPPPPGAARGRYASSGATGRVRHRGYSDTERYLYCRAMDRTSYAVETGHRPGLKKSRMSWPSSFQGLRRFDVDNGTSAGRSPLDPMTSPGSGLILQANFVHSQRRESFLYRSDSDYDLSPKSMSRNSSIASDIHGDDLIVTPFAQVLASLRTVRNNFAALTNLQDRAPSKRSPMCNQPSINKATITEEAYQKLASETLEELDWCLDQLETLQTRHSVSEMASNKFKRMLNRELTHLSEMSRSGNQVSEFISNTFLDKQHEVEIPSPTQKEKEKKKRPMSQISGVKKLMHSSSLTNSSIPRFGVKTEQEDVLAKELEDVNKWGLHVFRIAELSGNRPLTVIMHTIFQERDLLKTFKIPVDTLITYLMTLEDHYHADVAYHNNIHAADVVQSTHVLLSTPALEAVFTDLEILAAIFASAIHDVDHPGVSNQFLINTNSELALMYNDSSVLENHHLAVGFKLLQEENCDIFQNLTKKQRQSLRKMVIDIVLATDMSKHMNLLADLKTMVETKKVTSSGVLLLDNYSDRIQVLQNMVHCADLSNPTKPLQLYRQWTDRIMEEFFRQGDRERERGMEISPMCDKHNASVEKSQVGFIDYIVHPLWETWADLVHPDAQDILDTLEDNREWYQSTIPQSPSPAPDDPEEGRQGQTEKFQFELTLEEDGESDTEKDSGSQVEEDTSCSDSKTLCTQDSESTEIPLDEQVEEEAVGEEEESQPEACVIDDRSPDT
Chain of 3',5'-cyclic-AMP phosphodiesterase 4B (Q07343 whole entry): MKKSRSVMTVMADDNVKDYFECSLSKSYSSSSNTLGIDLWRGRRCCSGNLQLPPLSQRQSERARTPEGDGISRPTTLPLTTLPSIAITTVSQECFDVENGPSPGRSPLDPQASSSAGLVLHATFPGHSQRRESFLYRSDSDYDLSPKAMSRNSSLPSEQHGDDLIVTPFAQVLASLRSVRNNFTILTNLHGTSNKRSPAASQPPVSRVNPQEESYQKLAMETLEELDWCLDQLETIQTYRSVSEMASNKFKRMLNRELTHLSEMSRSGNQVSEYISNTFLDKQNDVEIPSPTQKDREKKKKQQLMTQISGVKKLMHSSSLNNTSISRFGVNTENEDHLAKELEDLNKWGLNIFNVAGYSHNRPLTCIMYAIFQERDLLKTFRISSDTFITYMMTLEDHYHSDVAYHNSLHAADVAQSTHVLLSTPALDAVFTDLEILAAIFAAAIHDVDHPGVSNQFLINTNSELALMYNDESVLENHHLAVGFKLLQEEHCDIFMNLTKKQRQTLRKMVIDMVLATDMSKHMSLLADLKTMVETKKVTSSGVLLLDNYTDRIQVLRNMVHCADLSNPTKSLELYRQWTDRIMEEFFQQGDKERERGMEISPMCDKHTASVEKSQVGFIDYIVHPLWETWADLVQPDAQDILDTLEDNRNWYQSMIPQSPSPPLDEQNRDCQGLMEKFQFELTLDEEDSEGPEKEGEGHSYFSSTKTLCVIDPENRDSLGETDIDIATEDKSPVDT

Row | Compound | IC50 [1] [nM] | IC50 [2] [nM] | IC50 [3] [nM] | IC50 (Blood) [nM] | Papp A→B [4] [×10⁻⁶ cm/s]
1 | CN1CCN(c2nc3sc4c(NCCN5CCOCC5)ncnc4c3c3c2COC(C)(C)C3)CC1 | 1200 | – | – | – | –
2 | CCC1(C)Cc2c(c(N3CCOCC3)nc3sc4c(NCCN5CCOCC5)ncnc4c23)CO1 (stereo not given) | 90 | – | – | 2040 | –
3 | CC1(C)Cc2c(c(N3CCOCC3)nc3sc4c(NCCN5CCOCC5)ncnc4c23)CO1 | 26 | 604 | 63 | 235 | –
4 | CC1(C)Cc2c(N3CCOCC3)nc3sc4c(NCCN5CCOCC5)ncnc4c3c2C1 | 333 | – | – | – | –
5 | COc1ccccc1CNc1ncnc2c1sc1nc(N3CCOCC3)c3c(c12)CC(C)(C)CC3 | 213 | – | – | – | –
6 | CN1CCN(c2nc3sc4c(NCCN5CCOCC5)ncnc4c3c3c2CCC(C)(C)C3)CC1 | 95 | – | – | – | –
7 | CC1(C)Cc2c(c(N3CCOCC3)nc3sc4c(NCCCN5CCCC5=O)ncnc4c23)CO1 | 167 | – | – | – | –
8 | COc1ccc(C2CNC(=O)C2)cc1OC1CCCC1 (stereo not given) [ROLIPRAM] | – | – | – | 1480 | –
9 | COc1ccccc1CNc1ncnc2c1sc1nc(N3CCOCC3)c3c(c12)CC(C)(C)OC3 | 40 | 119 | 67 | 1190 | –
10 | CC1(C)Cc2c(c(N3CCOCC3)nc3sc4c(NCCN5CCCCC5)ncnc4c23)CO1 | 284 | – | – | – | –
11 | CN1Cc2c(N3CCOCC3)nc3sc4c(NCCN5CCOCC5)ncnc4c3c2CC1(C)C | 3700 | – | – | 3270 | –
12 | CNc1nc2sc3c(NCCN4CCOCC4)ncnc3c2c2c1COC(C)(C)C2 | 51 | – | – | – | –
13 | CN(C)c1nc2sc3c(NCCN4CCOCC4)ncnc3c2c2c1COC(C)(C)C2 | 45 | 25 | 20 | 261 | 21.9
14 | Cc1nc2sc3c(NCCN4CCOCC4)ncnc3c2c2c1CCC(C)(C)C2 | 37 | 34 | 97 | 912 | –
15 | c1nc(NCCN2CCOCC2)c2sc3nc(N4CCOCC4)c4c(c3c2n1)CCOC4 | 1770 | – | – | – | –
16 | CC1(C)CCc2c(N3CCOCC3)nc3sc4c(NCCN5CCOCC5)ncnc4c3c21 | 274 | – | – | – | –
17 | CN(Cc1ccccc1)c1nc2sc3c(NCCN4CCOCC4)ncnc3c2c2c1CCC(C)(C)C2 | 865 | – | – | – | –

More lines, in order of falling IC50 [1], values ahead:

Row | IC50 [1] [nM] | IC50 [2] [nM] | IC50 [3] [nM] | IC50 (Blood) [nM] | Papp A→B [4] [×10⁻⁶ cm/s] | Compound
18 | 22 | 128 | 97 | 1020 | – | CC1(C)Cc2c(c(N3CCOCC3)nc3sc4c(NCc5ccncc5)ncnc4c23)CO1
19 | 21 | 61 | 18 | 2150 | – | CC1(C)CCc2c(N3CCOCC3)nc3sc4c(NCCCN5CCCC5=O)ncnc4c3c2C1
20 | 13 | 39 | 23 | 537 | – | CC1(C)Cc2c(c(N3CCOCC3)nc3sc4c(N(CCO)CCN5CCOCC5)ncnc4c23)CO1
21 | 11 | 13 | 19 | 2040 | – | CC1(C)CCc2c(N3CCOCC3)nc3sc4c(NCc5ccncc5)ncnc4c3c2C1
22 | 9.9 | 4.2 | 18 | 233 | 13.7 | CNc1nc2sc3c(NCCN4CCOCC4)ncnc3c2c2c1CCC(C)(C)C2
23 | 8.05 | 11 | 43 | 655 | – | CC1(C)CCc2c(N3CCCC3)nc3sc4c(NCCN5CCOCC5)ncnc4c3c2C1
24 | 7.2 | 39 | 6.7 | 1280 | 0.4 | CC(C)Cc1nc2sc3c(NCCN4CCOCC4)ncnc3c2c2c1CCC(C)(C)C2
25 | 5.7 | 52 | 48 | 639 | – | CC1(C)Cc2c(c(N3CCOCC3)nc3sc4c(NCc5cccnc5)ncnc4c23)CO1
26 | 4.5 | 19 | 5 | 401 | – | CC1(C)Cc2c(c(N3CCOCC3)nc3sc4c(N(CCN5CCOCC5)Cc5cccnc5)ncnc4c23)CO1
27 | 3.8 | 7.9 | 5.4 | 1090 | – | CC1(C)CCc2c(-c3ccco3)nc3sc4c(NCCN5CCOCC5)ncnc4c3c2C1
28 | 3.6 | 32 | 4.5 | 381 | – | CC1(C)CCc2c(N3CCOCC3)nc3sc4c(NCc5cccnc5)ncnc4c3c2C1
29 | 2.9 | 3.1 | 9 | 1240 | – | CC1(C)CCc2c(-c3ccoc3)nc3sc4c(NCCN5CCOCC5)ncnc4c3c2C1
30 | 2.9 | 4.6 | 74 | 1370 | – | CC1(C)CCc2c(N3CCOCC3)nc3sc4c(NCCN5CCOCC5)ncnc4c3c2C1
31 | 2.8 | 1.8 | 6.4 | 327 | – | CC1(C)CCc2c(N3CCOCC3)nc3sc4c(N(CCO)CCN5CCOCC5)ncnc4c3c2C1
